{
  "source": "ChEMBL document CHEMBL1144511",
  "about": "“Synthesis and biological evaluation of phenolic Mannich bases of benzaldehyde and (thio)semicarbazone derivatives against the cysteine protease falcipain-2 and a chloroquine resistant strain of Plasmodium falciparum” (Bioorg Med Chem, 2007)",
  "key": {"[1]": {"biological_target": "T1, Falcipain 2 (Plasmodium falciparum, UniProt Q9N6S8)", "T1 sequence (Q9N6S8 whole entry)": "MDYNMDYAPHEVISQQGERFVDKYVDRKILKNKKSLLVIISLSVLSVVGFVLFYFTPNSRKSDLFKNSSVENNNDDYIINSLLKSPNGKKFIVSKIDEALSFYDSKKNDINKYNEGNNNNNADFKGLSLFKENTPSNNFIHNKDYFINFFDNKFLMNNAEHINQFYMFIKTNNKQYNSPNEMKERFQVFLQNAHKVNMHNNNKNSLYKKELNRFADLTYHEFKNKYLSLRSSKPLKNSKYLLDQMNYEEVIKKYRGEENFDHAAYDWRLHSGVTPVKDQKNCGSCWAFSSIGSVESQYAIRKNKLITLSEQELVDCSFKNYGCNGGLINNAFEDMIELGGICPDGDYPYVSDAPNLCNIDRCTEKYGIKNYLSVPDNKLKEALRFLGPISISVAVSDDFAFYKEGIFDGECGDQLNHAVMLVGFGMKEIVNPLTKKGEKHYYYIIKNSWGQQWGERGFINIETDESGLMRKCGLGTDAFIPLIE", "assay": "Inhibition of Plasmodium falciparum recombinant falcipain-2", "summary_of_the_method": "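Recombinant enzyme (~1 nM) preincubated 30 min at room temperature with inhibitor dilutions (from 100× DMSO stocks) in 100 mM sodium acetate pH 5.5, 10 mM dithiothreitol; benzyloxycarbonyl peptide fluorogenic substrate then added, fluorescence followed continuously 30 min at room temperature. IC50 from activity versus inhibitor concentration plots.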"}, "[2]": {"system": "Plasmodium falciparum", "assay": "Antiparasitic activity against Plasmodium falciparum W2", "assay_type": "functional, organism-based", "summary_of_the_method": "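W2 (chloroquine-resistant) P. falciparum cultured at 1% parasitaemia, 2% haematocrit. Inhibitors from 10 mM DMSO stocks added to 20 μM final, then serially diluted to 10 μM, 2 μM, 0.4 μM, 80, 16 and 3.2 nM, in duplicate plates. Cultures kept 2 days at 37 °C, washed and fixed in 1% formaldehyde/PBS. Parasitaemia read by flow cytometry with YOYO-1 DNA stain.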"}},
  "data": [
    {"smiles": "O=Cc1ccc(O)c(CN2CCN(c3ccnc4cc(Cl)ccc34)CC2)c1O", "values": [
      {"measurement": "IC50", "setting": "[1]", "value": "> 20", "unit": "µM"},
      {"measurement": "IC50", "setting": "[2]", "value": 1.07, "unit": "µM"}
    ]},
    {"smiles": "CCN(CC)Cc1c(O)ccc(/C=N/NC(=O)NCCNc2ccnc3cc(Cl)ccc23)c1O", "values": [
      {"measurement": "IC50", "setting": "[1]", "value": 2.6, "unit": "µM"},
      {"measurement": "IC50", "setting": "[2]", "value": 0.44, "unit": "µM"}
    ]},
    {"smiles": "CN1CCN(Cc2c(O)ccc(C=O)c2O)CC1", "values": [
      {"measurement": "IC50", "setting": "[1]", "value": "> 20", "unit": "µM"},
      {"measurement": "IC50", "setting": "[2]", "value": "> 10", "unit": "µM"}
    ]},
    {"smiles": "NC(=S)N/N=C/c1ccc(O)c(CN2CCCCC2)c1O", "values": [
      {"measurement": "IC50", "setting": "[1]", "value": 3.8, "unit": "µM"},
      {"measurement": "IC50", "setting": "[2]", "value": "> 10", "unit": "µM"}
    ]},
    {"smiles": "O=C(NCCNc1ccnc2cc(Cl)ccc12)N/N=C/c1ccc(O)c(CN2CCCCC2)c1O", "values": [
      {"measurement": "IC50", "setting": "[1]", "value": 0.63, "unit": "µM"},
      {"measurement": "IC50", "setting": "[2]", "value": 0.27, "unit": "µM"}
    ]},
    {"smiles": "NC(=O)N/N=C/c1ccc(O)c(CN2CCN(c3ccnc4cc(Cl)ccc34)CC2)c1O", "values": [
      {"measurement": "IC50", "setting": "[1]", "value": "> 20", "unit": "µM"},
      {"measurement": "IC50", "setting": "[2]", "value": 0.25, "unit": "µM"}
    ]},
    {"smiles": "NC(=S)N/N=C/c1ccc(O)c(CN2CCOCC2)c1O", "values": [
      {"measurement": "IC50", "setting": "[1]", "value": "> 20", "unit": "µM"},
      {"measurement": "IC50", "setting": "[2]", "value": "> 10", "unit": "µM"}
    ]},
    {"smiles": "CN1CCN(Cc2c(O)ccc(/C=N/NC(=O)NCCNc3ccnc4cc(Cl)ccc34)c2O)CC1", "values": [
      {"measurement": "IC50", "setting": "[1]", "value": "> 20", "unit": "µM"},
      {"measurement": "IC50", "setting": "[2]", "value": 0.38, "unit": "µM"}
    ]},
    {"smiles": "NC(=S)N/N=C/c1ccc(O)c(CN2CCCC2)c1O", "values": [
      {"measurement": "IC50", "setting": "[1]", "value": 5.85, "unit": "µM"},
      {"measurement": "IC50", "setting": "[2]", "value": "> 10", "unit": "µM"}
    ]},
    {"smiles": "O=Cc1ccc(O)c(CN2CCCC2)c1O", "values": [
      {"measurement": "IC50", "setting": "[1]", "value": "> 20", "unit": "µM"},
      {"measurement": "IC50", "setting": "[2]", "value": "> 10", "unit": "µM"}
    ]},
    {"smiles": "O=Cc1ccc(O)c(CN2CCCCC2)c1O", "values": [
      {"measurement": "IC50", "setting": "[1]", "value": "> 20", "unit": "µM"},
      {"measurement": "IC50", "setting": "[2]", "value": "> 10", "unit": "µM"}
    ]},
    {"smiles": "CCN(CC)Cc1c(O)ccc(C=O)c1O", "values": [
      {"measurement": "IC50", "setting": "[1]", "value": "> 20", "unit": "µM"},
      {"measurement": "IC50", "setting": "[2]", "value": "> 10", "unit": "µM"}
    ]},
    {"smiles": "NC(=S)N/N=C/c1ccc(O)c(CN2CCN(c3ccnc4cc(Cl)ccc34)CC2)c1O", "values": [
      {"measurement": "IC50", "setting": "[1]", "value": 2.25, "unit": "µM"},
      {"measurement": "IC50", "setting": "[2]", "value": 3.75, "unit": "µM"}
    ]},
    {"smiles": "CCN(CC)Cc1c(O)ccc(/C=N/NC(N)=S)c1O", "values": [
      {"measurement": "IC50", "setting": "[1]", "value": 11.1, "unit": "µM"},
      {"measurement": "IC50", "setting": "[2]", "value": "> 10", "unit": "µM"}
    ]},
    {"smiles": "O=C(NCCNc1ccnc2cc(Cl)ccc12)N/N=C/c1ccc(O)c(CN2CCOCC2)c1O", "values": [
      {"measurement": "IC50", "setting": "[1]", "value": "> 20", "unit": "µM"},
      {"measurement": "IC50", "setting": "[2]", "value": 0.11, "unit": "µM"}
    ]},
    {"smiles": "CN1CCN(Cc2c(O)ccc(/C=N/NC(N)=S)c2O)CC1", "values": [
      {"measurement": "IC50", "setting": "[1]", "value": 18.2, "unit": "µM"},
      {"measurement": "IC50", "setting": "[2]", "value": "> 10", "unit": "µM"}
    ]},
    {"smiles": "O=C(NCCNc1ccnc2cc(Cl)ccc12)N/N=C/c1ccc(O)c(CN2CCCC2)c1O", "values": [
      {"measurement": "IC50", "setting": "[1]", "value": 0.72, "unit": "µM"},
      {"measurement": "IC50", "setting": "[2]", "value": 1.07, "unit": "µM"}
    ]},
    {"smiles": "O=C(NCCNc1ccnc2cc(Cl)ccc12)N/N=C/c1ccc(O)c(CN2CCN(c3ccnc4cc(Cl)ccc34)CC2)c1O", "values": [
      {"measurement": "IC50", "setting": "[1]", "value": 3.16, "unit": "µM"},
      {"measurement": "IC50", "setting": "[2]", "value": 0.077, "unit": "µM"}
    ]},
    {"smiles": "O=Cc1ccc(O)c(CN2CCOCC2)c1O", "values": [
      {"measurement": "IC50", "setting": "[1]", "value": "> 20", "unit": "µM"},
      {"measurement": "IC50", "setting": "[2]", "value": "> 10", "unit": "µM"}
    ]}
  ]
}
